Results pooled from the literature.
Each line is one published result; the experiments were not run side by side.
MAPK10: Mitogen-activated protein kinase 10 (MAPK10, Homo sapiens, UniProt P53779)
ALK: ALK tyrosine kinase receptor (ALK, Homo sapiens, UniProt Q9UM73)
SLC47A1: Multidrug and toxin extrusion protein 1 (SLC47A1, Homo sapiens, UniProt Q96FL8)
SCN5A: Sodium channel protein type 5 subunit alpha (SCN5A, Homo sapiens, UniProt Q14524)
CTSB: Cathepsin B (CTSB, Homo sapiens, UniProt P07858)
SIRT6: NAD-dependent protein deacylase sirtuin-6 (SIRT6, Homo sapiens, UniProt Q8N6T7)
CCR5: C-C chemokine receptor type 5 (CCR5, Homo sapiens, UniProt P51681)
TEK: Angiopoietin-1 receptor (TEK, Homo sapiens, UniProt Q02763)
CCR2: C-C chemokine receptor type 2 (CCR2, Homo sapiens, UniProt P41597)
FASN: Fatty acid synthase (FASN, Gallus gallus, UniProt P12276)

With `CSc1nc(C)c(-c2ccnc(NC3CCOCC3)c2)[nH]1` the IC50 was 2.63 µM (MAPK10; enzyme activity, inhibitor, ELISA).
`Cc1cccc(-c2cc(C)n[nH]2)c1` gave an IC50 of 230 µM (ALK; enzyme activity, inhibitor, TR-FRET).
For `CCS(=O)(=O)N1CC(CC#N)(n2cc(-c3ncnc4[nH]ccc34)cn2)C1`, the IC50 was 76.7 µM (SLC47A1; transporter uptake, inhibitor, radiometric; 2 min).
`CCOC(F)(F)c1nnc2cnc(-c3cnc(OCC(F)(F)F)c(F)c3)cn12` gave an IC50 of 0.989 µM (SCN5A; ion current, inhibitor, patch clamp).
For `Cc1nc2ccc(Cl)cc2c(=O)n1NC1=NC(=O)CS1`, the IC50 was 74.5 µM (CTSB; enzyme activity, inhibitor).
`NC(=O)c1ccc(C(=O)NOCc2ccc(C(F)(F)F)cc2)cc1` gave an IC50 of 3.13 µM (SIRT6; enzyme activity, inhibitor, fluorescence).
`CC(=O)c1ccc2[nH]c3nc(C)ccc3c2c1` gave an IC50 of over 10 µM (ALK; enzyme activity, inhibitor, ELISA).
For `CN(Cc1ccc(NC(=O)C2=Cc3cc(-c4ccc(OCCCCCO)cc4)ccc3CCC2)cc1)C1CCOCC1`, the IC50 was 3.1 µM (CCR5; ligand displacement, radioligand; cell membranes).
`Nc1nonc1-n1cc(C(=O)N/N=C/c2cccc(O)c2O)nn1` gave an IC50 of 13.8 µM (SIRT6; enzyme activity, inhibitor, fluorescence).
For `NC(=O)c1ccc(C(=O)NOCc2cc(Cl)cc(Cl)c2)cc1`, the IC50 was 2.97 µM (SIRT6; enzyme activity, inhibitor, fluorescence).
`CN(Cc1ccc(NC(=O)C2=Cc3cc(-c4ccc(OCCCCCF)cc4)ccc3CCC2)cc1)C1CCOCC1` gave an IC50 of 2 µM (CCR5; ligand displacement, radioligand; cell membranes).
The IC50 of `Cc1ccc(C(=O)Nc2ccc(Oc3cc4cnn(C)c4cc3-c3cn[nH]c3)c(F)c2)c(=O)n1-c1ccc(F)cc1` is reported as 0.004 µM (TEK; enzyme activity, inhibitor, radiometric).
`COc1ccc(-c2ccc3[nH]c4ncc(C=Cc5ccccc5)cc4c3c2)cc1` has an IC50 of 1.2 µM (ALK; enzyme activity, inhibitor, ELISA).
The IC50 of `Cc1cc(-c2cccc(C(C)(C)C)c2)[nH]n1` is reported as 270 µM (ALK; enzyme activity, inhibitor, TR-FRET).
The IC50 of `O=C(O)CC(=O)C(=O)O` is reported as 3320 µM (LDHA (Oryctolagus cuniculus, UniProt P13491); enzyme activity, inhibitor).
With `COC(=O)[C@@]1(c2ccc(F)cc2F)C[C@@H]1Oc1ccc(C#N)cc1-c1cc(C)[nH]n1` (racemic) the IC50 was 0.45 µM (ALK; phosphorylation in cells, inhibitor, ELISA).
`CC(C)C[C@H](NC(=O)[C@H](CC(N)=O)NC(=O)[C@@H](N)CC(C)C)C(=O)NCC(=O)NCCCCNC(=O)c1ccc(-c2n[nH]c3ccccc23)cc1` has an IC50 of 0.157 µM (MAPK10; enzyme activity, inhibitor).
`CN(C(=O)n1cnc(-c2ccc[n+]([O-])c2)c1)C1CCCCC1` has an IC50 of over 33.3 µM (SLC47A1; transporter uptake, inhibitor; MDCK-II).
For `NC(=O)c1ccc(C(=O)NOCc2ccc(C(F)(F)F)c(Cl)c2)cc1`, the IC50 was 1.99 µM (SIRT6; enzyme activity, inhibitor, fluorescence).
With `Nc1ncc2c(n1)-c1c([nH]c3ccc(-c4ccc(F)cc4)cc13)CCC2` the IC50 was 0.035 µM (Myosin light chain kinase family member 4 (MYLK4, Homo sapiens, UniProt Q86YV6); enzyme activity, inhibitor, radiometric).
With `Nc1nonc1-n1cc(C(=O)N/N=C/c2ccco2)nn1` the IC50 was 14 µM (SIRT6; enzyme activity, inhibitor, fluorescence).
`NC(=O)c1ccc(C(=O)NOCc2ccc(Sc3cccc(C(F)(F)F)c3)c(C(F)(F)F)c2)cc1` has an IC50 of 1.1 µM (SIRT6; enzyme activity, inhibitor, fluorescence).
For `Cc1cnc(-c2ccc(-c3ccc(NC(=O)Nc4c(F)cc(F)cc4F)cc3F)c3c2C(=O)NC3)[nH]1`, the IC50 was 0.0876 µM (Vascular endothelial growth factor receptor 3 (FLT4, Homo sapiens, UniProt P35916); enzyme activity, inhibitor).
`CN(C)CCC=C1c2ccccc2CCc2ccccc21` gave an IC50 of 29.6 µM (SLC47A1; transporter uptake, inhibitor, radiometric; HEK293; 5 min).
`NC(=O)c1ccc(C(=O)NOCc2ccc(Sc3ccc(C(F)(F)F)cc3)c(C(F)(F)F)c2)cc1` has an IC50 of 1.79 µM (SIRT6; enzyme activity, inhibitor, fluorescence).
For `CN(Cc1ccc(NC(=O)C2=Cc3cc(-c4ccc(OCCCF)cc4)ccc3CCC2)cc1)C1CCOCC1`, the IC50 was 0.118 µM (CCR2; ligand displacement, radioligand; cell membranes).
`C=C(C)[C@H](CC=C(C)C)Cc1c(O)cc(O)c2c1O[C@H](c1ccccc1O)CC2=O` has an IC50 of 8.5 µM (FASN; enzyme activity, inhibitor, radiometric).
`CC(C)c1ccc(NC(=O)CCc2nc(O)c3c4c(sc3n2)CCC4)cc1` has an IC50 of 0.02 µM (Pantothenate kinase 1 (Homo sapiens, UniProt Q8TE04); enzyme activity, inhibitor, ATP luminescence).
For `COc1ccc2c(Oc3ccc4c(C(=O)Nc5ccccc5N)cccc4c3)ccnc2c1`, the IC50 was over 0.5 µM (Tyrosine-protein kinase Fyn (FYN, Homo sapiens, UniProt P06241); enzyme activity, inhibitor).
The IC50 of `CSc1nc(C)c(-c2ccnc(N[C@H]3CC[C@H](NC(=O)c4ccccc4)CC3)c2)[nH]1` is reported as 1.22 µM (MAPK10; enzyme activity, inhibitor, ELISA).
With `NC(=O)c1ccc(C(=O)NOCc2ccc(Sc3cc(Cl)cc(Cl)c3)c(C(F)(F)F)c2)cc1` the IC50 was 1.24 µM (SIRT6; enzyme activity, inhibitor, fluorescence).
`c1ccc(Nc2ccc3c(n2)[nH]c2ccccc23)cc1` gave an IC50 of over 10 µM (ALK; enzyme activity, inhibitor, ELISA).
`Cc1cc(-c2cc(C#N)ccc2O[C@@H]2C[C@]2(CN(C)C)c2ccc(F)cc2F)n[nH]1` (racemic) has an IC50 of 0.11 µM (ALK; enzyme activity, inhibitor, TR-FRET).
`OCc1cc(C(O)CNCCCCCCOCCCCc2ccccc2)ccc1O` (stereo not drawn) has an IC50 of 64.6 µM (CCR5; calcium signal, antagonist).
With `C=C(C)[C@H](CC=C(C)C)Cc1c(O)cc(O)c2c1O[C@H](c1ccc(O)cc1O)CC2=O` the IC50 was 6.7 µM (FASN; enzyme activity, inhibitor, radiometric).
The IC50 of `O=c1cc(-c2ccc3c(c2)OCO3)oc2c1ccc1occc12` is reported as over 100 µM (Cyclin-dependent kinase 2, with cyclin E1 (CDK2, Homo sapiens, UniProt P24941); enzyme activity, inhibitor, ADP detection).
For `CNC[C@]1(c2ccc(F)cc2F)C[C@H]1Oc1ccc(C#N)cc1-c1cc(C)[nH]n1` (racemic), the IC50 was 0.049 µM (ALK; enzyme activity, inhibitor, TR-FRET).
For `CC(C)C[C@H](NC(=O)[C@H]1O[C@@H]1C(=O)O)C(=O)NCCCCN=C(N)N`, the IC50 was 0.00315 µM (CTSB; enzyme activity, inhibitor).
`COC[C@]1(c2ccc(F)cc2F)C[C@H]1Oc1ccc(C#N)cc1-c1cc(C)[nH]n1` (racemic) gave an IC50 of 0.043 µM (ALK; enzyme activity, inhibitor, TR-FRET).
The IC50 of `Cc1nc2ccccc2c(=O)n1NC(=O)CSc1nc2ccccc2c(=O)n1-c1ccccc1` is reported as 62.8 µM (CTSB; enzyme activity, inhibitor).
`O=C(Oc1cc(O)cc2c1C[C@@H](OC(=O)c1cc(O)c(O)c(O)c1)[C@@H](c1cc(O)c(O)c(O)c1)O2)c1cc(O)c(O)c(O)c1` gave an IC50 of 0.5 µM (Receptor-type tyrosine-protein phosphatase C (PTPRC, Homo sapiens, UniProt P08575); enzyme activity, inhibitor, fluorescence).
With `Cc1cc(-c2cc(C#N)ccc2O[C@H]2C[C@H]2c2ccc(F)cc2F)n[nH]1` the IC50 was over 1 µM (ALK; phosphorylation in cells, inhibitor, ELISA).
The IC50 of `N#Cc1ccccc1CONC(=O)c1ccc(C(N)=O)cc1` is reported as 52.3 µM (SIRT6; enzyme activity, inhibitor, fluorescence).
`O=C(Nc1ccn(Cc2ccc(O)cc2C(F)(F)F)n1)c1c(F)cccc1F` has an IC50 of over 10 µM (SCN5A; ion current, inhibitor).
`CCn1ncc2c1-c1cnc(N)c(c1)O[C@H](C)c1cc(F)ccc1-c1nn(C)nc1C2` gave an IC50 of 0.28 µM (TEK; enzyme activity, inhibitor, radiometric).
The IC50 of `CN(Cc1ccc(NC(=O)C2=Cc3cc(-c4ccc(OCCCO)cc4)ccc3CCC2)cc1)C1CCOCC1` is reported as 0.199 µM (CCR2; ligand displacement, radioligand; cell membranes).
For `NCc1cccc(C(=O)NOCc2ccc(C(F)(F)F)cc2)c1`, the IC50 was 41.2 µM (SIRT6; enzyme activity, inhibitor, fluorescence).
For `Cc1nc2ccc(Br)cc2c(=O)n1/N=C/c1ccc(C(=O)O)cc1`, the IC50 was 33.5 µM (CTSB; enzyme activity, inhibitor).
